The results in this text go back to publication PMC9295256 (Journal of medicinal chemistry, 2021).

Where two headings read alike, the source gives them in different places. Peptide text beside a SMILES is read from it.

The target of one data set is recombinant rat Nln (Rattus norvegicus, UniProt P42676). The data set can be described thus: Nln activation, continuous quenched fluorescence substrate. The format is biochemical.
The next data set has as its target human NEP (Homo sapiens, UniProt P08473). Kind of data set: Peptidase selectivity: neprilysin, fluorogenic substrate. In kind it is biochemical. As to conditions: eight-point concentration–response up to 300 μM; substrate 10 μM.
For data set [1], the target named is Rat recombinant neurolysin (Rattus norvegicus, UniProt P42676). The data set can be described thus: Hydrolysis of endogenous substrates BK and NT by Nln, LC-MS/MS. In kind it is biochemical. As to conditions: compound 10 or 30 μM, Nln 0.5 nM; for hydrolysis of BK by Nln, formation of BK-(1–5): BK 20 μM; for hydrolysis of NT by Nln, formation of NT-(1–10): NT 20 μM. A digest of the protocol: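 In-house recombinant rat Nln (0.5 nM) was preincubated 10 min at 37 °C with test compound (10 or 30 µM), then given bradykinin (20 µM) for a further 10 min at 37 °C. BK-(1–5) was quantified by LC–MS/MS (water/acetonitrile with 0.1% formic acid gradient, column 40 °C) as a peak-area ratio to internal standard; n = 3.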
Chain of Rat recombinant neurolysin (P42676 38-704): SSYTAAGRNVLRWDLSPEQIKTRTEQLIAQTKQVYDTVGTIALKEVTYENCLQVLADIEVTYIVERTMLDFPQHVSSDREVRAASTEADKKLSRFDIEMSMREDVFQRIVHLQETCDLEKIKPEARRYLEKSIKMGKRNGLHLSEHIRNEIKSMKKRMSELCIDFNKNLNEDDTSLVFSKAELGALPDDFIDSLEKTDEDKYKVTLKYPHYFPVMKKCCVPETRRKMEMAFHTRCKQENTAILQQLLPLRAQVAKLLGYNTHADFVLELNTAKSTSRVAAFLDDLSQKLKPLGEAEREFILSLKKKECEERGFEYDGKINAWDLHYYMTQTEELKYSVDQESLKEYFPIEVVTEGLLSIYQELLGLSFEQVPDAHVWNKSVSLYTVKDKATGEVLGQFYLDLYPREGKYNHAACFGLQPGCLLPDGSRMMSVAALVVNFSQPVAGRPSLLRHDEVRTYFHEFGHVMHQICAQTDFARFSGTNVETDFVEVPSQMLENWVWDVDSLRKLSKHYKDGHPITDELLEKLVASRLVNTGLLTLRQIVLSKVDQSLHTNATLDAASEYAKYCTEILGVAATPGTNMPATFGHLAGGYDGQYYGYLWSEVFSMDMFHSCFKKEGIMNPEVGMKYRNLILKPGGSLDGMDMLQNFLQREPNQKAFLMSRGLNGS

Another data set deals with human TOP (Homo sapiens, UniProt P52888). Kind of data set: Peptidase selectivity: thimet oligopeptidase, fluorogenic substrate. In kind it is biochemical. As to conditions: eight-point concentration–response up to 300 μM; substrate 15 μM.
Chain of human TOP (P52888 whole entry): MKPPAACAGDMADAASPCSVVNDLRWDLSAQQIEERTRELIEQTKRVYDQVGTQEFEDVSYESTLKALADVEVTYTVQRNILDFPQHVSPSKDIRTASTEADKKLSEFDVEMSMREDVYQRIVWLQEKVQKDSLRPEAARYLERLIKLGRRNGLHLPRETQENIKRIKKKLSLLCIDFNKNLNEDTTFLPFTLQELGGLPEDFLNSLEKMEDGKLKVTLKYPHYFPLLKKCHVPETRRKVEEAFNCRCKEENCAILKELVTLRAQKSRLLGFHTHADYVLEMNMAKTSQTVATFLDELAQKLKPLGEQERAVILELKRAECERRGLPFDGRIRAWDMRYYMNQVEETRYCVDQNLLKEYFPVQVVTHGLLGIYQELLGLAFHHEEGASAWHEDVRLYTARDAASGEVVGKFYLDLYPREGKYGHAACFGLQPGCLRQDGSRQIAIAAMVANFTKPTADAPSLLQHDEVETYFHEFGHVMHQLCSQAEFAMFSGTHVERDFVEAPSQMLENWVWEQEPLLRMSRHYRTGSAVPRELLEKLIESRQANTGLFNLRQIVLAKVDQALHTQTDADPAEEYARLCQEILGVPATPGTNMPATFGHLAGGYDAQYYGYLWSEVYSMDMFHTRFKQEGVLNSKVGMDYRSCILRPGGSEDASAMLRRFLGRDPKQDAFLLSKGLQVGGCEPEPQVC
Data set [2] has as its target human angiotensin-converting enzyme (Homo sapiens, UniProt P12821). The data set can be described thus: Peptidase selectivity: ACE, fluorogenic substrate. In kind it is biochemical. As to conditions: eight-point concentration–response up to 300 μM; substrate 10 μM. A digest of the protocol:
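Continuous fluorogenic assay with recombinant human ACE in artificial CSF at 37 °C. Test compound (from 30–50 mM DMSO stocks) was preincubated with enzyme for 10 min. The reaction was started with Mca-[…]Dnp)-OH (10 µM), and fluorescence (ex 320/em 405 nm) was read continuously for 20 min; n = 4.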

The next data set addresses human ACE2 (Homo sapiens, UniProt Q9BYF1). Kind of data set: Peptidase selectivity: ACE2, fluorogenic substrate. As to conditions: eight-point concentration–response up to 300 μM; substrate 10 μM. The format is biochemical. A digest of the protocol: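 Recombinant human ACE2 was tested in artificial CSF at 37 °C with a 10 min preincubation of enzyme and test compound (from 30–50 mM DMSO stocks). Mca-Ala-Pro-Lys(Dnp) (10 µM) started the reaction, and fluorescence (320 nm excitation, 405 nm emission) was followed continuously for 20 min; n = 4.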

In data set [3] the test system is co-culture of primary mouse astrocytes and immortalized mouse endothelial cells (bEnd3). The format is in vitro ADME. As to conditions: ratio of Pe values.
The format of data set [4] is in vitro ADME, mouse.
The nature of data set [5]: Brain protein binding, rapid equilibrium dialysis. The format is in vitro ADME. As to conditions: mouse, mouse brain homogenate (dilution factor D = 5). A digest of the protocol: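 Mouse brain homogenate spiked to 500 ng/mL final (from a 10 µg/mL aqueous dilution of DMSO solution) was dialysed against DPBS across an 8 kDa cutoff membrane for 4 h at 37 °C with 250 rpm orbital shaking. Both chambers were sampled and quantified by LC–MS/MS. fu,d = receiver/donor, corrected to undiluted fu with D = 5. Done in triplicate.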
On the technique in general: In equilibrium dialysis free small molecules cross a membrane that holds back macromolecules.

Where [6] appears, read: 100% = normal enzyme turnover, mean of n = 4, 95% CI in parentheses.

Chain of recombinant rat Nln (P42676 38-704): as the sequence (P42676 38-704) above
Chain of human angiotensin-converting enzyme (P12821 30-1306): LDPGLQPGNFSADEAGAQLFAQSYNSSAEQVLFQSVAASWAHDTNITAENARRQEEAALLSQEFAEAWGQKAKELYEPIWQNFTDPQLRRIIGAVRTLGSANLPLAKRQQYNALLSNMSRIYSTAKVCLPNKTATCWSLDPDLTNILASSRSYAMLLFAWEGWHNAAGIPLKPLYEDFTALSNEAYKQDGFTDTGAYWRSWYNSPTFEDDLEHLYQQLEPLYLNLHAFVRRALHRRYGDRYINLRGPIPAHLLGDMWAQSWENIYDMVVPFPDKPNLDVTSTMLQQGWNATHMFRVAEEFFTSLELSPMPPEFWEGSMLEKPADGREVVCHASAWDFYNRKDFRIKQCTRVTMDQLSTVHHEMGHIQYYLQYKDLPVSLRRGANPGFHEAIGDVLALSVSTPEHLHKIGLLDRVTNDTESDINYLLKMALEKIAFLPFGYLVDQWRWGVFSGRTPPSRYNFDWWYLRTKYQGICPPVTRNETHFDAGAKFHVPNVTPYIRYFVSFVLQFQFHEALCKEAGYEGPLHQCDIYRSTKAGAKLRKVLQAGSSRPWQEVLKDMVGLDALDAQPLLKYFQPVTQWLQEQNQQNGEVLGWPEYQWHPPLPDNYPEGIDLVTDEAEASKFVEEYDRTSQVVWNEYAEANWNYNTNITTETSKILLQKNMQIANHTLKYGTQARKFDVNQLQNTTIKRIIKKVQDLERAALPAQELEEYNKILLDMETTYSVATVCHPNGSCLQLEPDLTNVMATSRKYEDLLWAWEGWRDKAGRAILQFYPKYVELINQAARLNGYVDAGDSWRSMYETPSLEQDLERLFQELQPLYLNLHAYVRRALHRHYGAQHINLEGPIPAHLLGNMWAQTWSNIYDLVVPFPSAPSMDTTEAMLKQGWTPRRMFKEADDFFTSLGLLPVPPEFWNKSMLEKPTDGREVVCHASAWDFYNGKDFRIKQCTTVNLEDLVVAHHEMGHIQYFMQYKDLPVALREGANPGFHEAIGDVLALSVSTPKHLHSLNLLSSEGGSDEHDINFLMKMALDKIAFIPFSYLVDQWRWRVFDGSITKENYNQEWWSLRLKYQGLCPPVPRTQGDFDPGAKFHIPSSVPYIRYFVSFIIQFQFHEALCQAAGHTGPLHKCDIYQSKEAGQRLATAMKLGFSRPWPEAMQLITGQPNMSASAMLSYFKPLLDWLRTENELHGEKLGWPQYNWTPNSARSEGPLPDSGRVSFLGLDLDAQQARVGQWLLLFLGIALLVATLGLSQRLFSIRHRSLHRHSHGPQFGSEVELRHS
Chain of human NEP (P08473 whole entry): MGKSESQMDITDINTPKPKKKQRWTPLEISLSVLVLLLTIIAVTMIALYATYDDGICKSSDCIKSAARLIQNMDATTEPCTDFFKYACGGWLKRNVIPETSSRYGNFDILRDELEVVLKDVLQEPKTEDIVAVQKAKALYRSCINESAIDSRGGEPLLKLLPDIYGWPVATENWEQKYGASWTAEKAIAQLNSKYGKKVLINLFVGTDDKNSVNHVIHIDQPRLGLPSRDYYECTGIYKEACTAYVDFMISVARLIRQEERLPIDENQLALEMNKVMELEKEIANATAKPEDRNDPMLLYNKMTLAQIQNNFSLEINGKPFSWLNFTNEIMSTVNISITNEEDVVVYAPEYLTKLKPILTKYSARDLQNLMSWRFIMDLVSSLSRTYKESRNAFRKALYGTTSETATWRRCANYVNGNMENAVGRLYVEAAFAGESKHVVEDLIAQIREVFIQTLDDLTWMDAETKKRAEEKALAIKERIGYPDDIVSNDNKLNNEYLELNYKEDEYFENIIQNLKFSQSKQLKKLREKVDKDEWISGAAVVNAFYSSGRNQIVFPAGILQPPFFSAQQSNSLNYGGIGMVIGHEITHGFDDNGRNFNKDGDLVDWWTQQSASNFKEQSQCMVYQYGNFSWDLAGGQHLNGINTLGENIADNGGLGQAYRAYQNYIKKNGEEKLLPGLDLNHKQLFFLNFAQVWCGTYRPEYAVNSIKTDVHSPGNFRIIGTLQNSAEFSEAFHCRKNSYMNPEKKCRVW
Chain of human ACE2 (Q9BYF1 18-805): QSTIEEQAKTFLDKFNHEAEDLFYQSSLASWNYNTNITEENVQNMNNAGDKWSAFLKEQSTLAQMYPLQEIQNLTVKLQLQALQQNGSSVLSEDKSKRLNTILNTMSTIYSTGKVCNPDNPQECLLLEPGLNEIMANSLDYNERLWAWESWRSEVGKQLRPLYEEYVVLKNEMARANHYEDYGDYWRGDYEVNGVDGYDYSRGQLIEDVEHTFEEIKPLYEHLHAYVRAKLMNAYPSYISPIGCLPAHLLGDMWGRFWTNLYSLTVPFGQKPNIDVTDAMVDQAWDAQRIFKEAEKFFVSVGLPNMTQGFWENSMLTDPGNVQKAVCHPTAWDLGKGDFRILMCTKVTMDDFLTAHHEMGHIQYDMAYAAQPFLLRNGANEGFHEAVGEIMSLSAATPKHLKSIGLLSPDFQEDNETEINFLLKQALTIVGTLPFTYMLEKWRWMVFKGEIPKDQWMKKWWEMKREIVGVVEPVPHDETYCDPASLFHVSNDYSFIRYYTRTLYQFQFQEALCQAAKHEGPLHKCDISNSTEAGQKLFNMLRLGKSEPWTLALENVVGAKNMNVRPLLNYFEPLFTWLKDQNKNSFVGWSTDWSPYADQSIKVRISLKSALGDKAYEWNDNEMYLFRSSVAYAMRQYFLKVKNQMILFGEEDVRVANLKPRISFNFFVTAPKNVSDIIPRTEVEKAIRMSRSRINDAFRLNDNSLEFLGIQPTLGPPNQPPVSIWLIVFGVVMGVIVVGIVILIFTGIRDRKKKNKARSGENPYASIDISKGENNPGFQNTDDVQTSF

For the compound `N[C@@H](Cc1c[nH]cn1)C(=O)NCc1cccc2ccccc12` [Compound 10c, (S)-2-Amino-3-(1H-imidazol-4-yl)-N-(naphthalen-1-ylmethyl)-propanamide], the “Amax, maximum % activation achieved (95% CI)” value (“Amax … (95% CI)” for short) at recombinant rat Nln (setting [6]) was 264 (256.3 to 272.6) %. Also, at recombinant rat Nln (A50 ratio), the “increase in potency over the least active hit” value is more than 30 fold and the “increase in potency over the most active hit” value is reported as more than 10 fold. For the same compound, the “effect on catalytic activity of NEP” value at human NEP is listed as “None of the three compounds showed appreciable inhibition”. In data set [1], the “hydrolysis of BK by Nln, formation of BK-(1–5)” value is recorded as “enhanced hydrolysis of BK” and the “hydrolysis of NT by Nln, formation of NT-(1–10)” value is given as “hydrolysis of NT by Nln was also enhanced”. The “effect on catalytic activity of TOP” value at human TOP is “No appreciable inhibition”. Besides, the “effect on catalytic activity of ACE” value in data set [2] is “no inhibition at the maximum concentration tested”. In addition, the “effect on catalytic activity of ACE2” value on human ACE2 is “no inhibition up to 300 μM”. In data set [3], the “increase in BBB permeability / brain penetration over hit compounds 1 and 4” value is 4–5 fold.

With `N[C@H](Cc1c[nH]cn1)C(=O)NCCc1ccc(C(F)(F)F)cc1` [Compound 4l, (R)-2-Amino-3-(1H-imidazol-4-yl)-N-(4-(trifluoromethyl)-phenethyl)propanamide], at recombinant rat Nln, the “Amax … (95% CI)” value is reported as 330.1 (313.9 to 347.7) %. For `N[C@@H](Cc1c[nH]cn1)C(=O)N[C@@H](Cc1c[nH]cn1)C(=O)O` [Compound 2, His–His], at recombinant rat Nln, the “Amax … (95% CI)” value was 498.1 (481 to 516.5) %. `N[C@H](Cc1c[nH]cn1)C(=O)NCc1ccc(OC(F)(F)F)cc1` [Compound 5q, (R)-2-Amino-3-(1H-imidazol-4-yl)-N-(4-(trifluoromethoxy)-benzyl)propanamide]: the “Amax … (95% CI)” value on recombinant rat Nln is 337.1 (312 to 364.9) %. Regarding “(S)-tert-Butyl(1-((2-(1H-indol-3-yl)ethyl)amino)-3-(1H-imidazol-4-yl)-1-oxopropan-2-yl)carbamate [Compound 9b]”, at recombinant rat Nln, the “Nln activation, result in words” value is “ameliorates activity”. Besides, the “Amax … (95% CI)” value at recombinant rat Nln (setting [6]) is “Inactive”. Also, the “A50, half maximal activation concentration (95% CI)” value on recombinant rat Nln (recombinant rat Nln, QFS […] μM, 37 °C, mean of n = 4, 95% CI in parentheses) was “Inactive”.

For `N[C@H](Cc1c[nH]cn1)C(=O)NCCc1ccc2ccccc2c1` [Compound 9g, (R)-2-Amino-3-(1H-imidazol-4-yl)-N-(2-(naphthalen-2-yl)ethyl)-propanamide], the “Amax … (95% CI)” value at recombinant rat Nln is listed as 339.8 (325.4 to 355.4) %. On to `N[C@H](Cc1c[nH]cn1)C(=O)NCCc1ccccc1` [Compound 4d, (R)-2-Amino-3-(1H-imidazol-4-yl)-N-phenethylpropanamide], for which the “Amax … (95% CI)” value at recombinant rat Nln (setting [6]) is on record as 294.6 (278.0 to 313) %. For `N[C@@H](Cc1c[nH]cn1)C(=O)NCCc1ccc([N+](=O)[O-])cc1` [Compound 4o, (S)-2-Amino-3-(1H-imidazol-4-yl)-N-(4-nitrophenethyl)-propanamide], at recombinant rat Nln, the “Amax … (95% CI)” value is reported as 282.4 (266.5 to 299.5) %.

As for `N[C@H](Cc1c[nH]cn1)C(=O)NCCCc1ccccc1` [Compound 7b, (R)-2-Amino-3-(1H-imidazol-4-yl)-N-(3-phenylpropyl)-propanamide], the “Amax … (95% CI)” value at recombinant rat Nln (setting [6]) is 281.8 (269.9 to 294.5) %. For `N[C@H](Cc1c[nH]cn1)C(=O)Nc1cccc2cccnc12` [Compound 11b, (R)-2-Amino-3-(1H-imidazol-4-yl)-N-(quinolin-8-yl)propanamide], the “Amax … (95% CI)” value on recombinant rat Nln (setting [6]) is 288.3 (274.3 to 303.3) %. For the same compound, the “mean Amax of the two enantiomers” value at recombinant rat Nln (mean over L and D enantiomer) is given as 285%. In the case of `N[C@@H](Cc1c[nH]cn1)C(=O)NCCc1ccc(C(F)(F)F)cc1` [Compound 4k, (S)-2-Amino-3-(1H-imidazol-4-yl)-N-(4-(trifluoromethyl)-phenethyl)propanamide], the “Amax … (95% CI)” value at recombinant rat Nln is recorded as 299.4 (283.9 to 316.2) %. In the case of `N[C@H](Cc1c[nH]cn1)C(=O)NCc1ccc(C(F)(F)F)cc1` [Compound 5i, (R)-2-Amino-3-(1H-imidazol-4-yl)-N-(4-(trifluoromethyl)benzyl)-propanamide], the “Amax … (95% CI)” value at recombinant rat Nln is 319.1 (296.3 to 344.3) %. With `COc1ccc(CCNC(=O)[C@@H](N)Cc2c[nH]cn2)cc1` [Compound 4e, (S)-2-Amino-3-(1H-imidazol-4-yl)-N-(4-methoxyphenethyl)-propanamide], the “Amax … (95% CI)” value on recombinant rat Nln (setting [6]) was 339.4 (314.2 to 369.3) %. In the case of `N[C@@H](Cc1c[nH]cn1)C(=O)N[C@@H](Cc1c[nH]c2ccccc12)C(=O)O` [Compound 4, His–Trp], in data set [4] (CD-1, mouse), the apparent permeability from apical to basolateral (Papp A→B) (as a rule, how fast a substance crosses the layer from the apical side) at 120 min, 10 μg/mL is 5.33 ×10⁻⁶ cm/s. As for `N[C@@H](Cc1cnc[nH]1)C(=O)N[C@@H](Cc1ccc(O)cc1)C(=O)O` [Compound 1, His–Tyr] (H-His-Tyr-OH), the “Amax … (95% CI)” value at recombinant rat Nln is 465.2 (440.2 to 492.3) %.

In the case of `N[C@H](Cc1c[nH]cn1)C(=O)NCc1ccc(F)cc1` [Compound 5o, (R)-2-Amino-N-(4-fluorobenzyl)-3-(1H-imidazol-4-yl)-propanamide], the “Amax … (95% CI)” value on recombinant rat Nln is listed as 320.5 (299.7 to 343.9) %. Consider `N[C@@H](Cc1c[nH]cn1)C(=O)NCc1ccc(OC(F)(F)F)cc1` [Compound 5p, (S)-2-Amino-3-(1H-imidazol-4-yl)-N-(4-(trifluoromethoxy)-benzyl)propanamide], for which the “Amax … (95% CI)” value at recombinant rat Nln was 310 (287.2 to 336.1) %.

Turning to `NC(Cc1c[nH]cn1)C(=O)NCCc1c[nH]c2ccccc12` (racemic) [(rac)-9a, (rac)-N-(2-(1H-Indol-3-yl)ethyl)-2-amino-3-(1H-imidazol-4-yl)-propanamide], on recombinant rat Nln (setting [6]), the “Amax … (95% CI)” value is given as 197 (177.5 to 222.8) %. In the case of `N[C@@H](Cc1c[nH]cn1)C(=O)NCCc1c[nH]c2ccccc12` [Compound 9d, (S)-N-(2-(1H-Indol-3-yl)ethyl)-2-amino-3-(1H-imidazol-4-yl)-propanamide], the “effect on catalytic activity of NEP” value at human NEP is on record as “None of the three compounds showed appreciable inhibition”. Besides, in data set [1], the “hydrolysis of BK by Nln, formation of BK-(1–5)” value is reported as “enhanced hydrolysis of BK” and the “hydrolysis of NT by Nln, formation of NT-(1–10)” value is listed as “hydrolysis of NT by Nln was also enhanced”. Further, the “effect on catalytic activity of TOP” value on human TOP is “only exhibited inhibition at concentrations approaching 300 μM”. Besides, in [2], the “effect on catalytic activity of ACE” value is on record as “inhibition of ACE at high concentration”. The “effect on catalytic activity of ACE2” value on human ACE2 was “inhibition of ACE2 at high concentrations”. This compound also had an apparent permeability from apical to basolateral (Papp A→B) at 120 min, 10 μg/mL in data set [4] (CD-1 (source of the primary astrocytes), mouse) of 17.8 ×10⁻⁶ cm/s. Also, in data set [3], the “increase in BBB permeability / brain penetration over hit compounds 1 and 4” value is recorded as 4–5 fold. Also, the fraction unbound (in general, the share of the substance not bound to proteins or other matrix) at 4 h, 500 ng/mL in [5] was 0.14 ± 0.012.

Regarding `N[C@H](Cc1c[nH]cn1)C(=O)NCc1cccc2ccccc12` [Compound 10d, (R)-2-Amino-3-(1H-imidazol-4-yl)-N-(naphthalen-1-ylmethyl)-propanamide], the “Amax … (95% CI)” value on recombinant rat Nln (setting [6]) is reported as 343 (325.2 to 363.5) %.

For the compound `N[C@@H](Cc1c[nH]cn1)C(=O)NCc1ccc(F)cc1` [Compound 5n, (S)-2-Amino-N-(4-fluorobenzyl)-3-(1H-imidazol-4-yl)-propanamide], the “Amax … (95% CI)” value on recombinant rat Nln is listed as 293 (276.5–310.7) %. With `COc1ccc(CNC(=O)[C@H](N)Cc2cnc[nH]2)cc1` [Compound 5c, (R)-2-Amino-3-(1H-imidazol-4-yl)-N-(4-methoxybenzyl)-propanamide], the “Amax … (95% CI)” value on recombinant rat Nln was 703.5 (588.9 to 915.6) %.

For `N[C@H](Cc1c[nH]cn1)C(=O)NCCc1c[nH]c2ccccc12` [Compound 9e, (R)-N-(2-(1H-Indol-3-yl)ethyl)-2-amino-3-(1H-imidazol-4-yl)-propanamide], the “Amax … (95% CI)” value at recombinant rat Nln (setting [6]) was 132 (122.5 to 143.6) %; at recombinant rat Nln (100% = normal enzyme turnover, mean of n = 4, 95% CI in parentheses, listed as D-9e), 132%.
